Experimental data reported in publication PMC6077846 (ChemMedChem, 2018).
Entries after “also recorded” stand apart in the source; their conditions may differ.

Key:
[1] = Stability in aqueous sodium phosphate buffer; format: physicochemical; conditions: sodium phosphate buffer 0.15 M, pH 7.4
cPLA2α [2] = conditions: cPLA2α inhibition; ref [19] and [20]; cited from earlier work
[3] = Tissue stability in rat brain homogenate; format: in vitro ADME; conditions: room temperature, 30 min
Lipophilicity = format: physicochemical; conditions: 1-octanol/sodium phosphate buffer, pH 7.4
Summary of the method: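 The 11C-labelled test compound was partitioned between 1-octanol and 0.15 M sodium phosphate buffer, pH 7.4. The aqueous phase left after extraction was analysed by radio-HPLC on C18 with MeOH:H2O:Et3N (92.5:7.5:0.1) at 4.0 mL/min. The result was decay-corrected and corrected for radioligand instability in the buffer.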

cPLA2α [4] = target: T1, cPLA2α (Mus musculus, UniProt P47713); test: PET imaging in wild type mice with self-block pretreatment; format: in vivo; conditions: blocking agent 2 mg/kg i.v. 30 min before radioligand
T1 sequence (P47713 1-748): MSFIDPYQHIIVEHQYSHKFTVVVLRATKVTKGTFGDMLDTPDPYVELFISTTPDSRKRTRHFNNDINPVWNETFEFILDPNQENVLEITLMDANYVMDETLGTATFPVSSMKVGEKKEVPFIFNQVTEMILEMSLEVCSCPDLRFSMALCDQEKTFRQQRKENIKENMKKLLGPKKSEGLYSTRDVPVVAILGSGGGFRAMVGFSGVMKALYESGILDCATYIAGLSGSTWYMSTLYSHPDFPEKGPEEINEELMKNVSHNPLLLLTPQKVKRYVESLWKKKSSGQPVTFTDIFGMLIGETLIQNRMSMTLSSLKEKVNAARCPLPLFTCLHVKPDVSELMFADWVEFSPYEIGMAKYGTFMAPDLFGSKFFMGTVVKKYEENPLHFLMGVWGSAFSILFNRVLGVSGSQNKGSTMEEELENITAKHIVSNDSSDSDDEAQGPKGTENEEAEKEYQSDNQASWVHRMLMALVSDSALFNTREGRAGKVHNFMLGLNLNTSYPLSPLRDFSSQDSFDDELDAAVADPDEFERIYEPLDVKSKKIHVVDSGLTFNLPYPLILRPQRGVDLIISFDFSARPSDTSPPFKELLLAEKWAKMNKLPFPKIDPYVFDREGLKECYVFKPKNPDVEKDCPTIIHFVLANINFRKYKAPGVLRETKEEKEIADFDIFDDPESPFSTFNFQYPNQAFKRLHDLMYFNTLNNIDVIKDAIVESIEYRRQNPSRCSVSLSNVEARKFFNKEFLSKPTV
Summary of the method: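 Wild-type mice under 1.5% isoflurane first received unlabelled blocking agent, 2 mg/kg i.v. via tail-vein catheter. Thirty minutes later they were given about 7.4 MBq of 11C-labelled test compound in ethanol/saline (1:9), ascorbic acid and Tween. MicroPET ran for 100 min. Brain time-activity curves were compared with baseline. Reconstruction used FORE/2D OSEM without attenuation or scatter correction.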

[5] = PET imaging in wild type mice, baseline radioactivity uptake; format: in vivo; conditions: i.v. injection
Summary of the method: (§1)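 Mice under 1.5% isoflurane were given about 7.4 MBq of 11C-labelled test compound i.v. via a tail-vein catheter. Vehicle was ethanol/saline 1:9 with ascorbic acid and Tween. Dynamic microPET ran for 100 min and brain time-activity curves were plotted in SUV. Images were reconstructed by Fourier rebinning and 2D OSEM, with no attenuation or scatter correction.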

[6] = Distribution into cellular blood elements, monkey blood; format: in vitro ADME; conditions: absence of autologous plasma
Summary of the method: (§2)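 Carbon-11 carboxyl-labelled test compound added to freshly drawn heparin-anticoagulated blood. Blood cells were tested with and without autologous plasma, and the fraction of radioactivity bound to cells was determined. Mean ± SD, n = 3.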

P-gp/BCRP = test: PET imaging in P-gp/BCRP dual knock-out mice; format: in vivo
Summary of the method: as §1

[7] = Distribution into cellular blood elements, rat blood; format: in vitro ADME; conditions: absence of autologous plasma
Summary of the method: as §2

Q: What does the source list for `CC(=O)c1cn(CC(=O)COc2ccc(Oc3ccc(C(F)(F)F)cc3)cc2)c2ccc(C(=O)O)cc12` [[^11C]2, 3-acetyl-1-(2-oxo-3-(4-(4-(trifluoromethyl)-phenoxy)phenoxy)propyl)-1H-indole-5-carboxylic acid]?
A: Stability in buffer [1]: 98.4±0.2%; IC50 (cPLA2α [2]): 10 nM; Stability in rat brain homogenate [3]: 97.5%; logD (Lipophilicity): 2.43 ± 0.01

Q: With `Cc1noc(-c2cn(CC(=O)COc3ccc(Oc4ccccc4)cc3)c3ccc(C(=O)O)cc23)n1` [[^11C]3, 3-(3-methyl-1,2,4-oxadiazol-5-yl)-1-(2-oxo-3-(4-phenoxyphenoxy)propyl)-1H-indole-5-carboxylic acid] as the molecule, how does the Stability in buffer [1] read?
A: 99.7±0.2%

Q: What about the IC50 (cPLA2α [2]) of the same molecule?
A: 6.1 nM

Q: And the logD (Lipophilicity)?
A: 2.07 ± 0.02

Q: For `CCCCCCCCc1ccc(OCC(=O)Cn2cc(-c3nc(C)no3)c3cc(C(=O)O)ccc32)cc1` [[^11C]4, 3-(3-methyl-1,2,4-oxadiazol-5-yl)-1-(3-(4-octylphenoxy)-2-oxopropyl)-1H-indole-5-carboxylic acid], which Stability in buffer [1] is on record?
A: 80.3±3.4%

Q: And the “Stability in rat brain homogenate” value [3]?
A: 104%

Q: And the logD (Lipophilicity)?
A: 1.94 ± 0.15

Q: Which results are given for `CC(C)C(=O)c1cn(CC(=O)COc2ccc(Oc3ccccc3)cc2)c2ccc(C(=O)O)cc12` [[^11C]1, 3-isobutyryl-1-(2-oxo-3-(4-phenoxyphenoxy)propyl)-1H-indole-5-carboxylic acid]?
A: Effect of pretreatment with non-radioactive ligand on brain time-activity curve (cPLA2α [4]): did not alter; Peak radioactivity in brain [5]: 0.4 SUV; Bound to blood cells [6]: More than 94%; IC50 (cPLA2α [2]): 12 nM; Peak radioactivity in brain (P-gp/BCRP; P-gp/BCRP dual knock-out mice, i.v. injection): 0.5 SUV; Efflux transporter (P-gp/BCRP) substrate status (P-gp/BCRP; wild type vs dual knock-out mice brain uptake): not efflux transporters substrates; also recorded: not a brain P-gp or BRCP efflux transporter substrate; logD (Lipophilicity): 2.1 ± 0.01; Bound to blood cells [7]: More than 94%
